Published values gathered from unrelated publications.
Lines come from different studies, so protocols differ.

`CC(=O)Oc1ccccc1C(=O)O` gave a solubility of 12600 µg/mL (PBS; pH 7.4).
The solubility of `CCOc1ccc2cc(-c3nn(CC4CC4)c(N)c3C(N)=O)ccc2n1` is reported as 10.9 µM (PBS; pH 6.5; 25 °C).
The solubility of `NC1CCN(c2nccc3[nH]c(-c4cccc(OC(F)(F)F)c4)nc23)CC1` is reported as greater than 200 µM (shake flask; aqueous buffer; pH 6.5).
`COc1cccc2c(NCc3ccccc3)nc(NCc3ccccc3)nc12` has a solubility of 3.2 µg/mL (aqueous buffer; pH 5).
For `N=C(N)NCc1ccc(NC(=O)C23CCC(C(=O)Nc4ccc(C5=CCN(C(=N)N)CC5)cc4)(CC2)CC3)cc1`, the solubility was 46 µg/mL (shake flask; aqueous buffer; pH 7.4).
`Cc1cccc(F)c1N1CCC(N2Cc3cn(CC(C)(F)F)nc3N(Cc3ccccc3C(F)(F)F)C2=O)CC1` gave a solubility of 10 µM (aqueous buffer; pH 7.4).
`Clc1ccc2c(c1)nc(NCCN1CCOCC1)n2Cc1ccccc1` gave a solubility of 53 µM (shake flask; aqueous buffer; 20 h; pH 6.5; 25 °C).
`CN1CCN(CC2CCN(c3cccc4[nH]c(-c5cc(F)cc(F)c5)nc34)CC2)CC1` gave a solubility of greater than 200 µM (shake flask; aqueous buffer; pH 6.5).
With `CN(C)CCCN1c2ccccc2Sc2ccc(Cl)cc21` the solubility was 810 µg/mL (FaSSIF; 24 h; pH 7.4; 37 °C).
For `COC(=O)[C@H]1[C@H]2C[C@@H]3c4[nH]c5cc(OC)ccc5c4CCN3C[C@H]2C[C@@H](OC(=O)c2cc(OC)c(OC)c(OC)c2)[C@@H]1OC`, the solubility was less than 5 µM (shake flask; PBS; 24 h; pH 6.5; 25 °C).
With `O=C(Nc1ccc(S(=O)(=O)N2CCC(Cl)CC2)cc1)c1ccc([N+](=O)[O-])o1` the solubility was 9.2 µM (aqueous buffer; pH 6.2).
The solubility of `O=C(Nc1c2c(cc3c1CCC3)CCC2)NS(=O)(=O)/C=C/c1nccs1` is reported as 646 µg/mL (PBS; 24 h; pH 6.8; 37 °C).
`Brc1ccc2c(c1)nc(C1CCNCC1)n2Cc1ccccc1` gave a solubility of 110 µM (shake flask; aqueous buffer; 20 h; pH 6.5; 25 °C).
For `c1ccc(CNc2nc(N3CCNc4ccccc43)nc3ccccc23)cc1`, the solubility was 18 µg/mL (aqueous buffer; pH 6.2).
With `O=C(Nc1ccc(C(F)(F)F)cc1)N1CCC(Cc2cccc(Oc3ccc(C(F)(F)F)cn3)c2)CC1` the solubility was 0.0016 µM (water; 48 h; 37 °C).
The solubility of `CC(C)N1CCN(Cc2cnc(-c3cc(-c4cccc5[nH]ccc45)cc4[nH]ncc34)o2)CC1` is reported as 1 µg/mL (aqueous buffer; pH 10).
`COc1cc(OC)cc(N(CCNC(C)C)c2ccc3ncc(-c4cnn(C)c4)nc3c2)c1` has a solubility of 6820 µg/mL (aqueous buffer; pH 6.79).
For `COc1c(Cl)cccc1Nc1nc(NCc2ccccc2)c2ccccc2n1`, the solubility was 0.23 µg/mL (aqueous buffer; pH 6.2).
For `CC(C)Oc1ccc2cc(-c3nn(C(C)(C)C)c(N)c3C(N)=O)cnc2c1`, the solubility was greater than 100 µM (PBS; pH 6.5; 25 °C).
With `CSc1nc2nc(C)cc(Nc3ccc(C(F)(F)F)cc3)n2n1` the solubility was 19 to 38 µM (nephelometry; aqueous buffer; pH 6.5).
The solubility of `COc1ccc(Nc2nc(NCc3ccccc3)c3ccccc3n2)cc1F` is reported as 0.03 µg/mL (aqueous buffer; pH 6.2).
For `CC(C)C[C@H](NC(=O)[C@H](CCc1ccccc1)NC(=O)CN1CCOCC1)C(=O)N[C@@H](Cc1ccccc1)C(=O)N[C@@H](CC(C)C)C(=O)[C@@]1(C)CO1`, the solubility was 1.56 µM (PBS; 24 h; pH 7.4; 37 °C).
For `COc1cc2ncnc3c2cc1OCCOCCOc1cc(F)c(Cl)cc1N3`, the solubility was 0.131 to 0.174 µg/mL (HPLC; aqueous buffer; 24 h).
With `O=C(/C=C/c1ccc(CN(CCO)CCc2c[nH]c3ccccc23)cc1)NO` the solubility was 8 µg/mL (HPLC; water; 48 h; pH 6; 25 °C).
The solubility of `Cc1cc(Nc2ccc(S(F)(F)(F)(F)F)cc2)n2nc(C3CC3)nc2n1` is reported as 16 to 32 µM (nephelometry; aqueous buffer; pH 6.5).
`CCOc1ccc2cc(-c3nn(C4CCCCC4)c(N)c3C(N)=O)ccc2n1` gave a solubility of 88.9 µM (PBS; pH 6.5; 25 °C).
`Cc1ccc(S(=O)(=O)NCc2ccc(C(=O)NCCN(Cc3ccccc3)C(C)C)cc2)cc1` gave a solubility of 0.12 µg/mL (aqueous buffer; pH 6.2).
`Cc1cc(F)cc(Nc2nc(NCc3ccccc3)c3ccccc3n2)c1` has a solubility of 0.05 µg/mL (aqueous buffer; pH 5).
`O=C(O)c1ccc(-c2nnc(-c3ncccn3)nn2)cc1` gave a solubility of no more than 200 µM (water).
With `COCc1nn(Cc2ccc(Cn3ccccc3=O)cc2)cc1C(=O)NCc1c(F)ccc(OC)c1F` the solubility was 9 µg/mL (FaSSIF; 4 h; pH 1.6).
The solubility of `CC(C)(C)n1nc(-c2cnc3cc(OCC4CC4)ccc3c2)c(C(N)=O)c1N` is reported as 26.8 µM (PBS; pH 6.5; 25 °C).
For `NCCNc1nc2cc(Cl)ccc2n1Cc1ccccc1`, the solubility was no less than 200 µM (shake flask; aqueous buffer; 20 h; pH 6.5; 25 °C).
`COc1ccc(N2CCN(CCCNC(=O)Cn3c(=O)c4cccn4c4c(C)ccnc43)CC2)cc1` has a solubility of 12.4 µg/mL (aqueous buffer; pH 7.4).
`CC(C)CC(=O)N1CCC[C@H](COc2cccc3c2C(N)=NS(=O)(=O)N3)C1` gave a solubility of 240 µM (aqueous buffer; pH 7.1).
`CC(=O)N[C@@H](CC(N)=O)C(=O)N[C@@H](CC(N)=O)C(=O)N[C@@H](CC(C)C)C(=O)N[C@H]1CSSC[C@@H](C(=O)N[C@H](C(N)=O)[C@@H](C)O)NC(=O)[C@H](CCCNC(=N)N)NC(=O)[C@H](Cc2c[nH]cn2)NC(=O)[C@H](C)NC(=O)CNC(=O)[C@H](Cc2c[nH]c3ccccc23)NC(=O)[C@H](CC(=O)O)NC(=O)[C@H](CCC(N)=O)NC(=O)[C@H](Cc2c[nH]c3ccccc23)NC(=O)[C@H](C(C)C)NC1=O` has a solubility of 3920 µg/mL (PBS; pH 7.4).
`OCCOc1ccccc1` has a solubility of 180000 µM (PBS; 48 h; pH 7.4; 25 °C).
With `Cl.Clc1ccc2c(nc(N3CCNCC3)n2Cc2ccccc2)c1Cl` the solubility was 70 µM (shake flask; aqueous buffer; 20 h; pH 6.5; 25 °C).
`COCc1nc2nc(C)cc(Nc3ccc(S(F)(F)(F)(F)F)cc3)n2n1` gave a solubility of 63 to 130 µM (nephelometry; aqueous buffer; pH 6.5).
For `OCCOc1cccc2c(NCc3ccccc3)nc(N3CCOc4ccccc43)nc12`, the solubility was 0.48 µg/mL (aqueous buffer; pH 6.2).
For `CCCn1nc(C(=O)N2CCCCC2)c2c1CCC(N1CCc3ccccc3C1)C2` (stereo not shown), the solubility was 713 µM (PBS; 16 h; pH 7.4).
`O=C(O)c1ccc(-c2ccc(-c3cc4ccc(O)cc4oc3=O)cc2)cc1` has a solubility of 52.5 µM (shake flask; PBS; 36 h; pH 7.4).
`O=C(NCCN1CCCC1)c1cc(-c2ccc(CN3CCOCC3)cc2)nc2ccc(F)cc12.O=C(O)C=CC(=O)O` has a solubility of greater than 6490 µM (simulated gastric fluid; pH 2; 37 °C; acidic).
`CS(=O)(=O)c1ncn2c(NCc3c(F)ccc4c3CCO4)ncc(-c3ccc(C4CC4)nc3)c12` gave a solubility of 26.5 µg/mL (FaSSIF).
For `CCCOC(=O)c1ccc(N)cc1`, the solubility was 749 µg/mL (PBS; pH 7.4).
For `O=C(Nc1ccc(F)cc1C(=O)O)c1ccc(-c2ccccc2)cc1`, the solubility was 10 µM (shake flask; aqueous buffer; 24 h; pH 6.5; 25 °C).
`Cc1c(F)cccc1Nc1nc(NCc2ccccc2)c2ccccc2n1` gave a solubility of 8.4 µg/mL (aqueous buffer; pH 5).
With `O=C(Nc1cc(F)c(F)c(F)c1)c1ccc(F)c(S(=O)(=O)NCc2cccc(B(O)O)c2)c1` the solubility was 174 µg/mL (aqueous buffer; pH 2).
`Cc1cc(Nc2ccc(Cl)cc2)n2nc(C(C)(F)F)nc2n1` has a solubility of 77 to 150 µM (nephelometry; aqueous buffer; pH 6.5).
The solubility of `COc1cccc(OC)c1-c1nc(C(=O)N[C@@H](CC(C)C)C(=O)O)cn1-c1ccnc2cc(Cl)ccc12` is reported as greater than 52 µg/mL (aqueous buffer; pH 6.2).
`[Br-].c1ccc(-c2n(Cc3ccc4ccccc4c3)cc[n+]2Cc2ccc3ccccc3c2)cc1` gave a solubility of less than 500 µg/mL (water).
For `CN1CCN(CC2CCN(c3nccc4[nH]c(-c5cc(F)cc(F)c5)nc34)CC2)CC1`, the solubility was greater than 200 µM (shake flask; aqueous buffer; pH 6.5).
The solubility of `CNC(=O)c1ccc(N(Cc2ccc(C3CCCCC3)cn2)C(=O)[C@H]2CCN2S(=O)(=O)c2c(F)c(F)c(F)c(F)c2F)cc1O` is reported as 115 µg/mL (simulated gastric fluid).
With `COc1cccc2c(NCc3ccccc3)nc(N3CCNc4ccccc43)nc12` the solubility was 28.2 µg/mL (aqueous buffer; pH 5).
For `CCc1nc2nc(C)cc(Nc3cccc(Cl)c3)n2n1`, the solubility was 170 to 350 µM (nephelometry; aqueous buffer; pH 6.5).
With `CCOc1ccc2cc(-c3nn(CC(C)(C)CO)c(N)c3C(N)=O)ccc2n1` the solubility was greater than 100 µM (PBS; pH 6.5; 25 °C).
